Test results as given in ChEMBL document CHEMBL1828575, “Design, synthesis and antiproliferative activities of biarylolefins based on polyhydroxylated and carbohydrate scaffolds” (Eur J Med Chem, 2011).

What was measured:
Assay type in all cases: functional
[1] = test system: TK-10; experiment: Antitumor activity against human TK10 cells after 48 hrs by SRB assay; settings: TK-10, 48 h
In short: (§1)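 NCI60 panel cells grown in RPMI 1640 with 5% FBS and 2 mM L-glutamine, plated at 5000–40,000 cells/well and preincubated 24 h at 37 °C, 5% CO₂. Compound was added from DMSO at five concentrations, 10-fold or 1/2 log dilutions, then incubated 48 h.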

[2] = test system: MDA-MB-435; experiment: Cytotoxicity against human MDA-MB-435 cells assessed as cellular growth at 10 uM after 48 hrs by SRB assay
In short: (§2)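 NCI-60 panel lines grown in RPMI 1640 with 5% FBS and 2 mM L-glutamine. Plated at 5000–40,000 cells/well and preincubated 24 h at 37 °C, 5% CO₂, with time-zero plates fixed in TCA. Compounds, dissolved in DMSO and diluted in medium, were applied for 48 h. Cells were TCA-fixed (10% final for adherent, 16% for suspension) and stained with 0.4% SRB in 1% acetic acid. Dye was solubilised in 10 mM Tris base and read at 515 nm; growth was expressed as a percentage of untreated control.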

[3] = test system: MOLT-4; experiment: Antitumor activity against human MOLT4 cells after 48 hrs by SRB assay; settings: MOLT-4, 48 h
In short: (§3)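 NCI60 panel in RPMI 1640 with 5% FBS and 2 mM L-glutamine. Cells were plated at 5000–40,000/well by doubling time, held 24 h, then time-zero plates were TCA-fixed. Five concentrations (10-fold or half-log dilutions of DMSO stocks) were applied for 48 h at 37 °C, 5% CO2. Cells were fixed with cold TCA (10% final adherent, 16% suspension) and stained with 0.4% SRB. Bound dye was dissolved in 10 mM Tris and read at 515 nm. GI50, TGI and LC50 were calculated per line.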

[4] = test system: OVCAR-4; experiment: Antitumor activity against human OVCAR4 cells after 48 hrs by SRB assay; settings: OVCAR-4, 48 h; in short: as §3
[5] = test system: SF-539; experiment: Cytotoxicity against human SF539 cells assessed as cellular growth at 10 uM after 48 hrs by SRB assay; in short: as §2
[6] = test system: HT-29; experiment: Cytotoxicity against human HT-29 cells assessed as cellular growth at 10 uM after 48 hrs by SRB assay
In short: (§4)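 NCI60 single-dose screen of cells in RPMI 1640 with 5% FBS and 2 mM L-glutamine, preincubated 24 h at 37 °C, 5% CO₂. Cells were then exposed 48 h to compound added from DMSO stock. TCA-fixed, stained with 0.4% SRB in 1% acetic acid, dye solubilised in 10 mM Tris base and read at 515 nm. Growth is given as percent of untreated control.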

[7] = test system: NCI/ADR-RES; experiment: Antitumor activity against human NCI/ADR-RES cells after 48 hrs by SRB assay; in short: as §3
[8] = test system: BT-549; experiment: Cytotoxicity against human BT549 cells assessed as cellular growth at 10 uM after 48 hrs by SRB assay; in short: as §4
[9] = test system: NCI-H23; experiment: Antitumor activity against human NCI-H23 cells after 48 hrs by SRB assay; settings: NCI-H23, 48 h; in short: as §3
[10] = test system: DU-145; experiment: Antitumor activity against human DU145 cells after 48 hrs by SRB assay; settings: DU-145, 48 h; in short: as §3
[11] = test system: NCI-H522; experiment: Cytotoxicity against human NCI-H522 cells assessed as cellular growth at 10 uM after 48 hrs by SRB assay; in short: as §2
[12] = test system: K562; experiment: Antitumor activity against human K562 cells after 48 hrs by SRB assay; settings: K562, 48 h; in short: as §3
[13] = Cytotoxicity against human NCI60 cells assessed as cellular growth at 10 uM after 48 hrs by SRB assay relative to untreated control; in short: as §2
[14] = test system: M14; experiment: Cytotoxicity against human M14 cells assessed as cellular growth at 10 uM after 48 hrs by SRB assay; in short: as §4
[15] = test system: DU-145; experiment: Cytotoxicity against human DU145 cells assessed as cellular growth at 10 uM after 48 hrs by SRB assay; in short: as §4
[16] = test system: SR; experiment: Antitumor activity against human SR cells after 48 hrs by SRB assay; in short: as §1
[17] = test system: HT-29; experiment: Antiproliferative activity against human HT-29 cells after 48 hrs by SRB assay; settings: HT-29, 48 h; in short: as §3
[18] = test system: HOP-62; experiment: Cytotoxicity against human HOP62 cells assessed as cellular growth at 10 uM after 48 hrs by SRB assay; in short: as §4
[19] = test system: LOX IMVI; experiment: Antitumor activity against human LOXIMVI cells after 48 hrs by SRB assay; in short: as §3
[20] = test system: SF-539; experiment: Antitumor activity against human SF539 cells after 48 hrs by SRB assay; settings: SF-539, 48 h; in short: as §1
[21] = test system: OVCAR-3; experiment: Cytotoxicity against human OVCAR3 cells assessed as cellular growth at 10 uM after 48 hrs by SRB assay; in short: as §2
[22] = test system: OVCAR-5; experiment: Antitumor activity against human OVCAR5 cells after 48 hrs by SRB assay; settings: OVCAR-5, 48 h; in short: as §3
[23] = test system: SK-MEL-5; experiment: Antitumor activity against human SK-MEL-5 cells after 48 hrs by SRB assay; settings: SK-MEL-5, 48 h; in short: as §1
[24] = read-out: LC50 (the source's name)
[25] = read-out: pLC50 (the source's name) (converted)

COc1cc(/C(=C2\O[C@@H]([C@H]3COC(C)(C)O3)[C@H]3OC(C)(C)O[C@@H]23)c2ccc3ccccc3c2)cc(OC)c1OC
GI50 ([1]; read-out: GI50): 3.2 µM | CC50 [1, 24]: > 100 µM | TGI ([1]; read-out: TGI): 7.2 µM | GI50 ([1]; read-out: pGI50 (converted)): 3.16 µM | CC50 [1, 25]: > 100 µM | TGI ([1]; read-out: pTGI (converted)): 7.24 µM | Activity [2]: 26.19% | LC50 (concentration killing 50% of cells) [3]: > 100 µM | GI50 ([3]; read-out: GI50): > 100 µM | TGI ([3]; read-out: TGI): > 100 µM | GI50 ([3]; read-out: pGI50 (converted)): 100 µM | CC50 [3, 25]: > 100 µM | TGI ([3]; read-out: pTGI): > 100 µM | GI50 ([4]; read-out: GI50): 2.82 µM | CC50 [4, 24]: > 100 µM | TGI ([4]; read-out: TGI): 6.02 µM | GI50 ([4]; read-out: pGI50 (converted)): 14.1 µM | CC50 [4, 25]: > 100 µM | TGI ([4]; read-out: pTGI (converted)): 11 µM | Activity [5]: 26.42% | Activity [6]: 40.98% | GI50 [7]: 4.26 µM | LC50 [7]: > 100 µM | TGI [7]: 22.3 µM | Activity [8]: 22.16% | GI50 ([9]; read-out: GI50): 5.43 µM | CC50 [9, 24]: > 100 µM | TGI ([9]; read-out: TGI): > 100 µM | GI50 ([9]; read-out: pGI50 (converted)): 5.37 µM | CC50 [9, 25]: > 100 µM | TGI ([9]; read-out: pTGI (converted)): > 100 µM | GI50 ([10]; read-out: GI50): 4.33 µM | CC50 [10, 24]: > 100 µM | TGI ([10]; read-out: TGI): > 100 µM | GI50 ([10]; read-out: pGI50 (converted)): 4.37 µM | CC50 [10, 25]: > 100 µM | TGI ([10]; read-out: pTGI (converted)): > 100 µM | Activity [11]: 8.05% | GI50 ([12]; read-out: GI50): 4.02 µM | CC50 [12, 24]: > 100 µM | TGI ([12]; read-out: TGI): > 100 µM | GI50 ([12]; read-out: pGI50 (converted)): 3.98 µM | CC50 [12, 25]: > 100 µM | TGI ([12]; read-out: pTGI): > 100 µM | Activity [13]: 30% | Activity [14]: 62.78% | Activity [15]: 2.86% | GI50 ([16]; read-out: GI50): > 100 µM | CC50 [16, 24]: > 100 µM | TGI ([16]; read-out: TGI): > 100 µM | GI50 ([16]; read-out: pGI50 (converted)): 100 µM | CC50 [16, 25]: > 100 µM | TGI ([16]; read-out: pTGI): > 100 µM | LC50 (50% net cell kill) [17]: > 100 µM | GI50 ([17]; read-out: GI50): 6 µM | TGI ([17]; read-out: TGI): > 100 µM | GI50 ([17]; read-out: pGI50 (converted)): 6.03 µM | CC50 [17, 25]: > 100 µM | TGI ([17]; read-out: pTGI (converted)): > 100 µM | Activity [18]: 47.96% | GI50 [19]: 3.39 µM | TGI [19]: 19.8 µM | CC50 [19, 24]: > 100 µM | GI50 [20]: 14.3 µM | TGI [20]: 79 µM | CC50 [20, 24]: > 100 µM | Activity [21]: -6.76% | GI50 ([22]; read-out: GI50): 14 µM | CC50 [22, 24]: > 100 µM | TGI ([22]; read-out: TGI): > 100 µM | GI50 ([22]; read-out: pGI50 (converted)): 3.89 µM | CC50 [22, 25]: > 100 µM | TGI ([22]; read-out: pTGI (converted)): 7.94 µM | GI50 [23]: 4.07 µM | LC50 [23]: 51.4 µM | TGI [23]: 15.4 µM
